Experimental data published in ChEMBL document CHEMBL4477194, “Royal Jelly Constituents Increase the Expression of Extracellular Superoxide Dismutase through Histone Acetylation in Monocytic THP-1 Cells” (J Nat Prod, 2016).
Active and inactive are the calls of the source. The rule behind the calls is not given here.

Tests used:
[1] = organism: Homo sapiens; test: Upregulation of HDAC1 inhibition/ERK signalling activation-mediated extracellular SOD protein expression in human THP1 cells at 1 mM after 24 hrs by ELISA; type: cell-based
Summary of the method: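 EC-SOD protein content was measured by ELISA in THP-1 cells after 24 h treatment, with cells collected in PBS. Cells were cultured in RPMI 1640 with 10% heat-inactivated FCS at 37 °C and 5% CO2. Values are mean ± SD of three independent experiments, compared against untreated cells.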

[2] = tested on: THP-1; test: Effect on Cu/Zn SOD mRNA expression in human THP1 cells at 1 mM after 24 hrs by RT-PCR method; type: functional, cell-based
Summary of the method: (§1)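 THP-1 cells (RPMI 1640, 10% heat-inactivated FCS, 37 °C, 5% CO2) were seeded at 2.0 × 10^6 cells/dish and treated for 24 h. Cells were washed with cold PBS and lysed in TRIzol, then analysed by real-time RT-PCR normalized to 18S rRNA. Values are mean ± SD of three independent experiments, with ANOVA and Bonferroni tests.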

[3] = target: Histone deacetylase (Homo sapiens) (UniProt Q13547+O15379+Q9UBN7+Q92769+Q9UQL6+Q8WUI4+Q9BY41+Q96DB2+P56524+Q9UKV0+Q969S8); test: Inhibition of HDAC activity in human THP1 cells at 1 mM preincubated for 1 hr followed by substrate addition measured after 2 hrs by fluorescence assay relative to control; type: cell-based
Summary of the method: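 This is a cell-based HDAC assay. THP-1 cells at 5.0 × 10^4 cells/well were treated for 1 h, then HDAC substrate was added for 2 h at 37 °C. Lysis/developer solution followed for 15 min at 37 °C. Fluorescence was read at ex 365 nm / em 410–460 nm and compared with untreated cells; mean ± SD, n = 3 independent experiments.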

[4] = target: Histone deacetylase 1 (Homo sapiens) (UniProt Q13547); test: Inhibition of recombinant HDAC1 catalytic domain (unknown origin) using HDAC substrate at 1 mM preincubated for 1 hr followed by substrate addition measured after 30 mins by fluorescence assay relative to control
Chain of Histone deacetylase 1 (Homo sapiens) (Q13547 whole entry, the tested form may be a part): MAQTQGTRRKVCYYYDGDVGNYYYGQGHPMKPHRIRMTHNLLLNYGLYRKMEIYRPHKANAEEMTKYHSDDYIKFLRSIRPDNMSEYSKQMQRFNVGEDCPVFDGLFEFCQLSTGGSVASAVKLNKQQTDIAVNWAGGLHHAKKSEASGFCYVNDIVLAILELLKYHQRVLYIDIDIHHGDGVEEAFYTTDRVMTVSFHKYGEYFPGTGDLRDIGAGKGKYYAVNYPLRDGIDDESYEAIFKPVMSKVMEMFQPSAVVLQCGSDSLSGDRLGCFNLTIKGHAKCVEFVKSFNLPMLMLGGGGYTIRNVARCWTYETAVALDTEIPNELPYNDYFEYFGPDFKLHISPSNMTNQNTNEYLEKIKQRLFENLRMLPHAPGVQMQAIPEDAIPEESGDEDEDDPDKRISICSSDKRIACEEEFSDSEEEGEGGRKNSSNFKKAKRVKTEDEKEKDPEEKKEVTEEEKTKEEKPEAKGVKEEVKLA
Summary of the method: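 Recombinant HDAC1 was mixed with compound in assay buffer, and the reaction was started with HDAC substrate for 30 min at 37 °C in the dark. Developer was then added for 15 min at room temperature. Fluorescence was read at ex 365 nm / em 410–460 nm and compared with untreated control; mean ± SD of three independent experiments.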

[5] = target: Histone deacetylase 1 (Homo sapiens) (UniProt Q13547); test: Inhibition of HDAC1 in human THP1 cells assessed as increase in histone H4 acetylation level at 1 mM after 12 hrs by Western blot analysis relative to control; type: cell-based
Summary of the method: (§2)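 After 12 h treatment, THP-1 whole-cell extracts (20 μg protein) were run on 12% SDS-PAGE and transferred to PVDF. Membranes were blocked with 1% BSA in PBS and probed with anti-acetyl histone H3 or H4 primary antibodies (1:1000), then a biotin-conjugated secondary antibody (1:1000). Histone loading was checked by Coomassie staining.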

[6] = target: Histone deacetylase 1 (Homo sapiens) (UniProt Q13547); test: Inhibition of HDAC1 in human THP1 cells assessed as increase in histone H3 acetylation level at 1 mM after 12 hrs by Western blot analysis relative to control; type: cell-based; summary of the method: as §2
[7] = organism: Homo sapiens; test: Upregulation of HDAC1 inhibition/ERK signalling activation-mediated extracellular SOD mRNA expression in human THP1 cells at 1 mM after 24 hrs by RT-PCR method; type: cell-based; summary of the method: as §1
[8] = tested on: THP-1; test: Upregulation of Mn SOD mRNA expression in human THP1 cells at 1 mM after 24 hrs by RT-PCR method; type: functional, cell-based; summary of the method: as §1
[9] = tested on: THP-1; test: Effect on HDAC1 mRNA expression in human THP1 cells at 1 mM after 24 hrs by RT-PCR method; type: functional, cell-based
Summary of the method: (§3)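 THP-1 cells in RPMI 1640 with 10% heat-inactivated FCS, 37 °C, 5% CO2. Seeded 2.0 × 10^6 cells per 3.5 cm dish and treated 24 h, at 1 mM for the 1 mM lines and 100 μM for the 100 μM lines. RNA extracted in TRIzol, then real-time RT-PCR normalized to 18S rRNA. Means ± SD of three independent experiments; ANOVA with Bonferroni post hoc.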

[10] = tested on: THP-1; test: Effect on HDAC4 mRNA expression in human THP1 cells at 1 mM after 24 hrs by RT-PCR method; type: functional, cell-based; summary of the method: as §3
[11] = tested on: THP-1; test: Effect on HDAC7 mRNA expression in human THP1 cells at 1 mM after 24 hrs by RT-PCR method; type: functional, cell-based; summary of the method: as §3
[12] = tested on: THP-1; test: Effect on HDAC6 mRNA expression in human THP1 cells at 1 mM after 24 hrs by RT-PCR method; type: functional, cell-based; summary of the method: as §3
[13] = tested on: THP-1; test: Effect on HDAC8 mRNA expression in human THP1 cells at 1 mM after 24 hrs by RT-PCR method; type: functional, cell-based; summary of the method: as §3
[14] = tested on: THP-1; test: Effect on HDAC3 mRNA expression in human THP1 cells at 1 mM after 24 hrs by RT-PCR method; type: functional, cell-based; summary of the method: as §3
[15] = tested on: THP-1; test: Effect on HDAC10 mRNA expression in human THP1 cells at 1 mM after 24 hrs by RT-PCR method; type: functional, cell-based; summary of the method: as §3
[16] = tested on: THP-1; test: Effect on HDAC2 mRNA expression in human THP1 cells at 1 mM after 24 hrs by RT-PCR method; type: functional, cell-based; summary of the method: as §3
[17] = target: Histone deacetylase 1 (Homo sapiens) (UniProt Q13547); test: Upregulation of HDAC1 inhibition-mediated histone H4 acetylation-induced extracellular SOD expression in human THP1 cells at 1 mM after 12 hrs by chromatin immunoprecipitation method; type: cell-based
Summary of the method: (§4)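 THP-1 cells (5 × 10^6) treated 12 h, at 1 mM or 100 μM per line. Cross-linked with formaldehyde 5 min at room temperature and chromatin sonicated to 150–800 bp. Immunoprecipitated overnight on protein G beads and washed in RIPA I/II and TE. Eluted with RNase A and proteinase K. EC-SOD promoter binding expressed as % of input.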

[18] = tested on: THP-1; test: Effect on HDAC9 mRNA expression in human THP1 cells at 1 mM after 24 hrs by RT-PCR method; type: functional, cell-based; summary of the method: as §3
[19] = tested on: THP-1; test: Effect on HDAC5 mRNA expression in human THP1 cells at 1 mM after 24 hrs by RT-PCR method; type: functional, cell-based; summary of the method: as §3
[20] = target: Histone deacetylase 1 (Homo sapiens) (UniProt Q13547); test: Upregulation of HDAC1 inhibition-mediated histone H3 acetylation-induced extracellular SOD expression in human THP1 cells at 1 mM after 12 hrs by chromatin immunoprecipitation method; type: cell-based; summary of the method: as §4

inhibition [3]	inhibition [4]	fold change (FC) [5]	fold change (FC) [6]	Compound	Activity [1]	Activity [2]	Activity [7]	Activity [8]	Activity [9]	Activity [10]	Activity [11]	Activity [12]	Activity [13]	Activity [14]	Activity [15]	Activity [16]	Activity [17]	Activity [18]	Activity [19]	Activity [20]
Active	50%	2.47	1.29	O=C(O)/C=C\CCCCCCCO	Active	inactive	Active	Active												
20%	50%	2.24	1.24	O=C(O)CCCCCCCCC(=O)O	Active	inactive	Active	Active	inactive	inactive	inactive	inactive	inactive	inactive	inactive	inactive	Active	inactive	inactive	inactive

Compound	inhibition [3]	inhibition [4]	fold change (FC) [5]	fold change (FC) [6]	Activity [1]	Activity [2]	Activity [7]	Activity [8]	Activity [9]	Activity [10]	Activity [11]	Activity [12]	Activity [13]	Activity [14]	Activity [15]	Activity [16]	Activity [17]	Activity [18]	Activity [19]	Activity [20]
O=C(O)CCCCCCCCCO	20%	50%	2.45	1.33	Active	inactive	Active	inactive	inactive	inactive	inactive	inactive	inactive	inactive	inactive	inactive	Active	inactive	inactive	inactive
